ChEMBL document CHEMBL3853290, “Sesquiterpenoids Isolated from Two Species of the Asteriscus Alliance” (J Nat Prod, 2016)

Assays:
Format in all cases: functional, cell-based
[1] = (§1) Cytotoxicity against human MOLT3 cells assessed as cell growth inhibition after 72 hrs by MTT assay; conditions: MOLT-3, 72 h
Summary of the method: (§2)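 Cells from DSMZ, grown in RPMI 1640 with 2 mM L-glutamine and 10% heat-inactivated FBS. 1 × 10^4 exponentially growing cells per well exposed to a range of compound concentrations. MTT (0.5 mg/mL) added, 4 h at 37 °C, then 10% SDS in 0.05 M HCl overnight at room temperature in the dark. Absorbance read at 570 nm. IC50 from nonlinear regression, means ± SE of ≥3 independent experiments in triplicate. Etoposide as positive control.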

[2] = Cytotoxicity against human HL60 cells assessed as cell growth inhibition after 72 hrs by MTT assay; conditions: HL-60, 72 h; summary of the method: as §2
MOLT-3 = experiment: as §1; summary of the method: as §2

SMILES | IC50 [1] [µM] | IC50 [2] [µM] | growth inhibition (GI) (MOLT-3)
C[C@@H]1C(=O)/C=C\C(C)(C)[C@@H]2C=C(CC[C@@H]1O)C(=O)O2 | > 10 | > 10 | –
CCO[C@H]1CCC2=C[C@H](OC2=O)C(C)(C)/C=C\C(=O)[C@H]1C | > 10 | > 10 | –
CC1(C)/C=C\C(=O)[C@@]2(C)O[C@H]2CCC2=C[C@@H]1OC2=O | 4.1 | 5.4 | Dose-dependent effect
C/C1=C/CC[C@]23O[C@H]2[C@H](OC3=O)C(C)(C)/C=C/C1=O | > 10 | > 10 | –
CC1(C)C[C@@H]2C(=O)[C@](C)(O)/C=C\C[C@@H]3C(=O)O[C@H]1[C@@H]32 | > 10 | > 10 | –
COc1cc([C@@H]2c3cc4c(cc3[C@@H](O[C@@H]3O[C@@H]5CO[C@@H](C)O[C@H]5[C@H](O)[C@H]3O)[C@H]3COC(=O)[C@H]23)OCO4)cc(OC)c1O [ETOPOSIDE] | 0.7 | 0.5 | –
